From ChEMBL document CHEMBL1152814, “Novel cyano- and amidinobenzothiazole derivatives: synthesis, antitumor evaluation, and X-ray and quantitative structure-activity relationship (QSAR) analysis” (J Med Chem, 2009)

How the values were obtained:
MCF7 = experiment: Antiproliferative activity against human MCF7 cells after 72 hrs by MTT assay; assay type: functional, cell-based; details: MCF7, 72 h
Method in brief: (§1)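 Monolayers in DMEM with 10% FBS, 2 mM L-glutamine, penicillin/streptomycin, 37 °C, 5% CO2. Seeded at 3 × 10³ to 6 × 10³ cells/well on day 0. Agents added the next day in five 10-fold dilutions (10^-8–10^-4 mol/L), with a DMSO solvent control (max 0.25%). MTT read at 570 nm after 72 h. Quadruplicate points, three experiments. IC50 is the concentration giving 50% growth inhibition.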

[1] = Antiproliferative activity against human WI38 cells after 72 hrs by MTT assay; assay type: cell-based; details: WI-38, 72 h; method in brief: as §1
MIA PaCa-2 = experiment: Antiproliferative activity against human MIAPaCa2 cells after 72 hrs by MTT assay; assay type: functional, cell-based; details: MIA PaCa-2, 72 h; method in brief: as §1
HeLa = experiment: Antiproliferative activity against human HeLa cells after 72 hrs by MTT assay; assay type: functional, cell-based; method in brief: as §1
NCI-H460 = experiment: Antiproliferative activity against human H460 cells after 72 hrs by MTT assay; assay type: functional, cell-based; details: NCI-H460, 72 h; method in brief: as §1
SW-620 = experiment: Antiproliferative activity against human SW620 cells after 72 hrs by MTT assay; assay type: functional, cell-based; details: SW-620, 72 h; method in brief: as §1
HEp-2 = experiment: Antiproliferative activity against human Hep2 cells after 72 hrs by MTT assay; assay type: functional, cell-based; details: HEp-2, 72 h; method in brief: as §1

SMILES | IC50 (MCF7) [µM] | IC50 (MIA PaCa-2) [µM] | IC50 (HeLa) [µM] | IC50 (NCI-H460) [µM] | IC50 (SW-620) [µM] | IC50 [1] [µM] | IC50 (HEp-2) [µM]
N#Cc1ccc2nc(Nc3ccc(Cl)cn3)sc2c1 | 10 | 6 | > 10 | – | ≥ 10 | > 10 | > 10
CC(C)NC(=N)c1ccc2nc(NC(=O)c3ccccc3)sc2c1 | 22 | 38 | 16 | 15 | 30 | > 100 | –
CC(C)NC(=N)c1ccc2nc(NC(=O)c3ccccc3Cl)sc2c1 | 16 | 45 | 23 | 59 | 45 | 61 | –
Cc1cccnc1Nc1nc2ccc(C#N)cc2s1 | > 10 | 3 | > 10 | – | 3 | 2.3 | > 10
N#Cc1ccc2nc(Nc3ncccn3)sc2c1 | 7 | 3 | 5 | – | 9 | ≥ 10 | 5
Cc1ccc(Nc2nc3ccc(C#N)cc3s2)nc1 | > 10 | 5 | 9 | – | > 10 | 4 | > 10
CC(C)NC(=N)c1ccc2nc(NC(=O)c3ccc(F)cc3)sc2c1 | 13 | 32 | 13 | 22 | 35 | > 100 | –
Cc1cccc(Nc2nc3ccc(C#N)cc3s2)n1 | 8 | 6 | 8 | – | 4 | > 10 | > 10

Compounds with a lower IC50 (MCF7), results first:

IC50 (MCF7) [µM] | IC50 (MIA PaCa-2) [µM] | IC50 (HeLa) [µM] | IC50 (NCI-H460) [µM] | IC50 (SW-620) [µM] | SMILES | IC50 [1] [µM] | IC50 (HEp-2) [µM]
5 | 12 | 9 | 15 | 13 | CC(C)NC(=N)c1ccc2nc(Nc3ccc(Cl)cn3)sc2c1 | 17 | –
1.4 | 1.6 | 1 | 1.5 | 1.3 | Clc1ccc(Nc2nc3ccc(C4=NCCN4)cc3s2)nc1 | 1 | –
2 | 3 | 3 | 2 | 2 | Cc1cccnc1Nc1nc2ccc(C3=NCCN3)cc2s1 | – | –
2 | 3 | 4 | 2 | 3 | Cc1ccnc(Nc2nc3ccc(C(=N)NC(C)C)cc3s2)c1 | 12.5 | –
